Measured values as given in ChEMBL document CHEMBL1151848, “Aryl nucleoside H-phosphonates. Part 16: synthesis and anti-HIV-1 activity of di-aryl nucleoside phosphotriesters” (Bioorg Med Chem, 2009).

Legend:
[1] = Cytotoxicity against human MT4 cells after 96 hrs by MTT assay; format: cell-based
Method in brief: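 Exponentially growing mock-infected MT-4 cells were seeded at 1 × 10⁵ cells/ml in RPMI-1640 with 10% FCS, penicillin G and streptomycin. They were incubated with serial compound dilutions at 37 °C in humidified 5% CO₂, and viability was read by MTT after 96 h. CC50 is the concentration reducing viability by 50%, as the mean of three independent determinations.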

[2] = system: Human immunodeficiency virus 1; assay: Antiviral activity against HIV1 3B infected in human MT4 cells assessed as protection from virus-induced cytopathogenicity after 4 days by MTT assay; format: functional, organism-based; settings: Human immunodeficiency virus 1, 3B, MT4, 96 h
Method in brief: (§1)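 MT-4 cells, acutely infected at m.o.i. 0.01, were used to read inhibition of HIV-1-induced cytopathogenicity. Compounds were made as 100 mM DMSO stocks and diluted in culture medium. Viability was read by MTT. EC50 is the concentration giving 50% protection, as the mean (+SD) of three independent determinations.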

[3] = Selectivity index, ratio of CC50 for human MT4 cells to EC50 for HIV1 3B; format: toxicity, cell-based; settings: read-out: Ratio CC50/EC50
[4] = Chemical stability in RPMI-1640 culture medium at 2 uM up to 6 days by HPLC analysis; format: physicochemical; settings: 144 h
[5] = Chemical stability assessed as enzymatic hydrolysis half life in RPMI-1640 culture medium containing heat non-inactivated fetal bovine serum by HPLC analysis; format: physicochemical; settings: cattle
Method in brief: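 Enzymatic hydrolysis by phosphoesterases was followed in RPMI-1640 containing heat non-inactivated FBS (RPMI/FBS 9:1, v/v).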

[6] = system: Human immunodeficiency virus 1; assay: Antiviral activity against efavirenz-resistant HIV1 infected in human MT4 cells assessed as protection from virus-induced cytopathogenicity after 4 days by MTT assay; format: functional, organism-based; settings: Human immunodeficiency virus 1, MT4, 96 h; method in brief: as §1
[7] = system: Human immunodeficiency virus 1; assay: Antiviral activity against MDR1-resistant HIV1 infected in human MT4 cells assessed as protection from virus-induced cytopathogenicity after 4 days by MTT assay; format: functional, organism-based; settings: Human immunodeficiency virus 1, MT4, 96 h; method in brief: as §1
[8] = system: Human immunodeficiency virus 1; assay: Antiviral activity against non-nucleoside reverse transcriptase inhibitor-resistant HIV1 bearing reverse transcriptase A17 (K103N, Y181C) mutation infected in human MT4 cells assessed as protection from virus-induced cytopathogenicity after 4 days by MTT assay; format: functional, organism-based; settings: Human immunodeficiency virus 1, MT4, 96 h; method in brief: as §1
[9] = Chemical stability assessed as chemical hydrolysis half life in RPMI-1640 culture medium by HPLC analysis; format: physicochemical
Method in brief: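 Chemical hydrolysis of the compounds was followed in RPMI-1640 medium alone.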

[10] = system: Human immunodeficiency virus 1; assay: Antiviral activity against azidothymidine-resistant HIV1 infected in human MT4 cells assessed as protection from virus-induced cytopathogenicity after 4 days by MTT assay; format: functional, organism-based; settings: Human immunodeficiency virus 1, MT4, 96 h; method in brief: as §1
[11] = system: Human immunodeficiency virus 1; assay: Antiviral activity against non-nucleoside reverse transcriptase inhibitor-resistant HIV1 bearing reverse transcriptase N119 (Y181C) mutation infected in human MT4 cells assessed as protection from virus-induced cytopathogenicity after 4 days by MTT assay; format: functional, organism-based; settings: Human immunodeficiency virus 1, MT4, 96 h; method in brief: as §1

SMILES	CC50 at 96 h [1]	EC50 [2]	selectivity ratio [3]	Stability [4]	half-life [5]	EC50 [6]	EC50 [7]	EC50 [8]	half-life [9]	EC50 [10]	EC50 [11]
O=c1ccn([C@H]2CC[C@@H](CO)O2)c(=O)[nH]1	> 100000 nM	> 100000 nM	–	–	–	–	–	–	–	–	–
Nc1ncnc2c1ncn2[C@H]1CC[C@@H](CO)O1	> 100000 nM	5200 nM	> 19	–	–	–	–	–	–	–	–
Cc1ccc(OP(=O)(O)OC[C@H]2O[C@@H](n3cc(C)c(=O)[nH]c3=O)C[C@@H]2N=[N+]=[N-])cn1	–	–	–	Stable	28.9 h	–	–	–	–	–	–
Cc1cn([C@H]2C[C@H](N=[N+]=[N-])[C@@H](COP(=O)(Oc3ccccc3)Oc3cncc(Cl)c3)O2)c(=O)[nH]c1=O (some centres undefined)	100000 nM	40 nM	2500	–	–	10 nM	600 nM	10 nM	25.1 h	1500 nM	50 nM
O=c1ccn([C@H]2CC[C@@H](COP(=O)(O)Oc3ccccc3)O2)c(=O)[nH]1	–	–	–	Stable	25.1 h	–	–	–	–	–	–
Cc1cn([C@H]2C[C@H](N=[N+]=[N-])[C@@H](COP(=O)(O)Oc3cncc(Cl)c3)O2)c(=O)[nH]c1=O	–	–	–	Stable	7.27 h	–	–	–	–	–	–
Cc1cn([C@H]2C[C@H](N=[N+]=[N-])[C@@H](COP(=O)(Oc3ccccc3)Oc3ccncc3)O2)c(=O)[nH]c1=O (some centres undefined)	> 100000 nM	10 nM	> 10000	–	–	10 nM	100 nM	8 nM	12.8 h	400 nM	10 nM
Cc1cn([C@H]2C[C@H](N=[N+]=[N-])[C@@H](COP(=O)(Oc3ccc(Br)cc3)Oc3cccnc3)O2)c(=O)[nH]c1=O (some centres undefined)	94000 nM	30 nM	3130	–	–	20 nM	500 nM	10 nM	44.3 h	1800 nM	50 nM
Cc1cn([C@H]2C[C@H](N=[N+]=[N-])[C@@H](COP(=O)(Oc3ccncc3)Oc3cccnc3)O2)c(=O)[nH]c1=O (some centres undefined)	> 100000 nM	20 nM	> 5000	–	–	10 nM	1200 nM	7 nM	8.55 h	2300 nM	10 nM
Cc1ccc(OP(=O)(OC[C@H]2O[C@@H](n3cc(C)c(=O)[nH]c3=O)C[C@@H]2N=[N+]=[N-])Oc2ccc(C)nc2)cn1	> 100000 nM	40 nM	> 2500	–	–	30 nM	400 nM	10 nM	21.4 h	800 nM	50 nM
Cc1cn([C@H]2C[C@H](N=[N+]=[N-])[C@@H](COP(=O)(Oc3ccccc3)Oc3cccnc3Cl)O2)c(=O)[nH]c1=O (some centres undefined)	≥ 100000 nM	30 nM	> 3330	–	–	10 nM	400 nM	10 nM	16.1 h	1200 nM	20 nM
Cc1cn([C@H]2C[C@H](N=[N+]=[N-])[C@@H](COP(=O)(O)Oc3ccncc3)O2)c(=O)[nH]c1=O	–	–	–	Stable	8.07 h	–	–	–	–	–	–
Cc1cn([C@H]2C[C@H](N=[N+]=[N-])[C@@H](COP(=O)(Oc3ccc(C#N)cc3)Oc3cccnc3)O2)c(=O)[nH]c1=O (some centres undefined)	58000 nM	20 nM	2900	–	–	30 nM	300 nM	9 nM	2.88 h	800 nM	20 nM
Cc1ncccc1OP(=O)(OC[C@H]1O[C@@H](n2cc(C)c(=O)[nH]c2=O)C[C@@H]1N=[N+]=[N-])Oc1cccnc1C	> 100000 nM	20 nM	> 5000	–	–	20 nM	200 nM	10 nM	17.2 h	800 nM	30 nM
Cc1cn([C@H]2C[C@H](N=[N+]=[N-])[C@@H](COP(=O)(O)Oc3ccccc3)O2)c(=O)[nH]c1=O	–	–	–	Stable	9.47 h	–	–	–	–	–	–
O=c1ccn([C@H]2CC[C@@H](COP(=O)(O)Oc3cccnc3)O2)c(=O)[nH]1	–	–	–	Stable	50.2 h	–	–	–	–	–	–
